ChEMBL document CHEMBL1135543, “Alpha(1)-adrenoceptor antagonists. 4. Pharmacophore-based design, synthesis, and biological evaluation of new imidazo-, benzimidazo-, and indoloarylpiperazine derivatives” (J Med Chem, 2002)

biological target: T1, 5-hydroxytryptamine receptor 1A (Rattus norvegicus, UniProt P19327); test: Binding affinity against 5-hydroxytryptamine 1A receptor by displacing [3H]8-OH-DPAT radioligand in rat cortex membrane; format: cell membranes
T1 sequence (P19327 whole entry): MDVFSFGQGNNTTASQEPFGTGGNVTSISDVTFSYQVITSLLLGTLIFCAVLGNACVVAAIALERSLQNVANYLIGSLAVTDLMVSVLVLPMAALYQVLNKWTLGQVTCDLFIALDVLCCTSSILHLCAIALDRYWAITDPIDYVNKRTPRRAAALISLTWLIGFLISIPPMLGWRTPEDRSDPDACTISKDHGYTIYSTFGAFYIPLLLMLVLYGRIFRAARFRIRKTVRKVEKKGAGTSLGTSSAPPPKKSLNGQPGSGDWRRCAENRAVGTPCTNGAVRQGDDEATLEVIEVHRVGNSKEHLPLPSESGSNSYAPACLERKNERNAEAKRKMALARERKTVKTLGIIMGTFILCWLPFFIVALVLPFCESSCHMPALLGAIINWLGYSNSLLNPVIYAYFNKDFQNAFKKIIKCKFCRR
How it was run: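 Rat cortex membranes, pre-incubated 10 min at 37 °C to remove endogenous 5-HT, stored at –80 °C, then resuspended in 50 mM Tris-HCl pH 7.4 (0.2–0.3 mg protein). GF/C filtration, scintillation counting.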

Row | Ki | SMILES
1 | 617 nM | O=c1ccc(-n2ccnc2)nn1CCCN1CCN(c2ccccc2Cl)CC1
2 | 382 nM | COc1ccccc1N1CCN(CCCn2nc(-n3cnc4ccccc43)ccc2=O)CC1
3 | 461 nM | O=c1ccc(-n2cnc3ccccc32)nn1CCCN1CCN(c2ccccc2Cl)CC1
4 | 463 nM | COc1ccccc1N1CCN(CCCn2nc(-n3ccnc3)ccc2=O)CC1
